Reference: ChEMBL document CHEMBL4837218, “Synthesis and in vitro antitumour activity of 4(R)-methyl-3-O-phosphonomethyl-α-l-threose nucleosides” (Eur J Med Chem, 2021)
Activity calls are given as the source filed them. The calls are words filed in the database; no cut-off is given here.

What was measured:
MCF7 [1] = assay: Induction of apoptosis in human MCF7 cells assessed as increase in cleaved caspase 9 protein expression at 1 to 4 uM measured after 48 hrs by western blot analysis; type: functional, cell-based; settings: dose 1-4 µM
In short: (§1)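 MCF-7 and MDA-MB-231 breast cancer cells treated 48 h with a concentration series, then lysed for protein. SDS-PAGE on 5–15% gels, transfer to nitrocellulose. Blocked 2 h in 5% nonfat milk/PBS-0.1% Tween 20, primary antibodies overnight at 4 °C, biotin-conjugated secondary 1 h. X-ray film detection with densitometric quantification.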

MCF7 [2] = assay: Cell cycle arrest in human MCF7 cells assessed as accumulation at S phase at 2 uM measured after 48 hrs by propidium iodide staining based flow cytometry (reference value: 25.34 %); type: functional
MCF7 [3] = assay: Induction of apoptosis in human MCF7 cells assessed as reduction in Mcl-1 protein expression at 1 to 4 uM measured after 48 hrs by western blot analysis; type: functional, cell-based; settings: dose 1-4 µM; in short: as §1
MDA-MB-231 [4] = assay: Induction of G2/M phase cell cycle arrest in human MDA-MB-231 cells assessed as decrease in cyclinB1 protein expression at 3 to 9 uM measured after 48 hrs by western blot analysis; type: functional, cell-based; settings: dose 3-9 µM
In short: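 Cells exposed to graded concentrations for 48 h, then proteins extracted. Run on SDS-PAGE (5–15% gels) and transferred to nitrocellulose. Blocked 2 h in 5% nonfat milk in PBS/0.1% Tween 20, primary antibody overnight at 4 °C, biotin-conjugated secondary 1 h. Visualized on X-ray film with densitometric quantitation; three independent experiments.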

MCF7 [5] = assay: Cell cycle arrest in human MCF7 cells assessed as accumulation at G1 phase at 1 uM measured after 48 hrs by propidium iodide staining based flow cytometry (reference value: 70.09 %); type: functional
MDA-MB-231 [6] = assay: Induction of apoptosis in human MDA-MB-231 cells assessed as early apoptotic cells at 9 uM measured after 48 hrs in presence of cdc25c inhibitor, NSC663284 by AnnexinV-FITC/PI staining based flow cytometry (reference value: 7.4%); type: functional
MDA-MB-231 [7] = assay: Induction of apoptosis in human MDA-MB-231 cells assessed as increase in cleaved caspase 7 protein expression at 9 uM measured after 48 hrs in presence of cdc25c inhibitor, NSC663284 by western blot analysis; type: functional, cell-based
In short: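 Four arms per cell line: untreated, test compound, 0.3 µM NSC663284 alone, and combination. Proteins harvested after 48 h and resolved by SDS-PAGE on 5–15% gels, transferred to nitrocellulose. Blocked 2 h in milk/PBS-Tween, primary antibodies overnight at 4 °C, biotin-conjugated secondary. Read on X-ray film with densitometry.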

MDA-MB-231 [8] = assay: Induction of mitochondrial membrane potential loss in human MDA-MB-231 cells assessed as red fluorescence intensity at 6 uM measured after 48 hrs by JC1 staining-based flow cytometry analysis (reference value: 99.2 %); type: functional
MDA-MB-231 [9] = assay: Cell cycle arrest in human MDA-MB-231 cells assessed as accumulation at G2/M phase at 9 uM measured after 48 hrs by propidium iodide staining based flow cytometry (reference value: 15.46 %); type: functional
MCF7 [10] = assay: Induction of apoptosis in human MCF7 cells assessed as early apoptotic cells at 1 uM measured after 48 hrs by Annexin V-FITC/propidium iodide staining based flow cytometric analysis (reference value: 3 %); type: functional
MDA-MB-231 [11] = assay: Induction of mitochondrial membrane potential loss in human MDA-MB-231 cells assessed as green fluorescence intensity at 3 uM measured after 48 hrs by JC1 staining-based flow cytometry analysis (reference value: 0.8 %); type: functional
MDA-MB-231 [12] = assay: Cell cycle arrest in human MDA-MB-231 cells assessed as accumulation at G1 phase at 9 uM measured after 48 hrs by propidium iodide staining based flow cytometry (reference value: 46.28%); type: functional
MDA-MB-231 [13] = assay: Induction of G2/M phase cell cycle arrest in human MDA-MB-231 cells assessed as downregulation of p-cdc2 protein expression at 9 uM measured after 48 hrs in presence of cdc25c inhibitor, NSC663284 by western blot analysis; type: functional, cell-based
MCF7 [14] = assay: Induction of mitochondrial membrane potential loss in human MCF7 cells assessed as green fluorescence intensity at 1 uM measured after 48 hrs by JC1 staining-based flow cytometry analysis (reference value: 8.1 %); type: functional
MCF7 [15] = assay: Cell cycle arrest in human MCF7 cells assessed as accumulation of cells at G2/M phase at 4 uM in presence of inhibitor cdc25c inhibitor, NSC663284 measured after 48 hrs by PI staining based flow cytometry; type: functional
In short: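 Four arms (untreated, test compound alone, 0.3 NSC663284 alone, combination) applied to cells for 48 h. Cells were fixed in 70% ice-cold ethanol at 4 °C overnight and stained with RNase/PI for 30 min in the dark. G2/M fraction was read by flow cytometry.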

MCF7 [16] = assay: Cell cycle arrest in human MCF7 cells assessed as accumulation at S phase at 1 uM measured after 48 hrs by propidium iodide staining based flow cytometry (reference value: 25.34 %); type: functional
PC-3 = assay: Antiproliferative activity against human PC-3 cells assessed as cell growth inhibition measured after 72 hrs by MTT assay; type: functional, cell-based; settings: PC-3, 72 h
In short: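 Cells seeded at 3000 exponentially growing cells/well and incubated 12 h at 37 °C. Medium then replaced with fresh medium containing graded compound concentrations for 72 h; 5-FU positive control. MTT (5 mg/mL solution) added for 4 h, formazan dissolved in DMSO, absorbance read at 570 nm (reference 630 nm). Relative percentage inhibition of viable cells calculated; IC50 reported as mean ± standard deviation.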

MCF7 [17] = assay: Antiproliferative activity against human MCF7 cells assessed as reduction in cell viability at 0.06 to 16 uM measured after 24 to 72 hrs by MTT assay; type: functional, cell-based; settings: dose 0.06-16 µM, time 24-72 hrs
In short: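 MTT viability time course on the breast cancer cells with increasing compound concentrations for 24, 48 and 72 h. Cells seeded at 3000/well and allowed 12 h before treatment. MTT (5 mg/mL solution) applied for 4 h, crystals dissolved in DMSO, absorbance read at 570/630 nm. Viability expressed relative to untreated cells.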

MCF7 [18] = assay: Cell cycle arrest in human MCF7 cells assessed as accumulation at G1 phase at 2 uM measured after 48 hrs by propidium iodide staining based flow cytometry (reference value: 70.09 %); type: functional

`C[C@H]1O[C@@H](n2cnc3c(N)nc(F)nc32)[C@H](O)[C@H]1OCP(=O)([O-])[O-].[Na+].[Na+]` was tested, and the Activity (MCF7 [1]) was “Active”, the Activity (MCF7 [2]) was 38.69% and the Activity (MCF7 [3]) was “Active”. For the same compound, the Activity (MDA-MB-231 [4]) was “Active”, the Activity (MCF7 [5]) was 63.54% and the Activity (MDA-MB-231 [6]) was 5.1%. The Activity (MDA-MB-231 [7]) was “inactive”, the Activity (MDA-MB-231 [8]) was 63.8% and the Activity (MDA-MB-231 [9]) was 31.49%. It also gave an Activity (MCF7 [10]) of 15.5%, an Activity (MDA-MB-231 [11]) of 1.4% and an Activity (MDA-MB-231 [12]) of 33.66%. For the same compound, the Activity (MDA-MB-231 [13]) was “inactive”, the Activity (MCF7 [14]) was 9.1% and the Activity (MCF7 [15]) was “inactive”. The Activity (MCF7 [16]) was 18.63%, the IC50 (PC-3) was 2210 nM and the Activity (MCF7 [17]) was “Active”. The Activity (MCF7 [18]) was 41.43%.
